The source made the active and inactive calls. The rule behind the calls is not given here.
Target: G protein-activated inward rectifier potassium channel 2 (Homo sapiens) + G protein-activated inward rectifier potassium channel 3 (Homo sapiens) (UniProt P48051+Q92806)
Experiment: activation of GIRK2/3 current, electrophysiology, HEK-293 hGIRK2/3, whole-cell voltage clamp, Ba2+-sensitive current, GIRK activator project, confirmation (AID 623974)
Procedure, shortened: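 test system = HEK-293 cells stably expressing human GIRK2/3 potassium channels | dosing = compound concentration series fitted by four-parameter logistic curve | technique = whole-cell patch clamp, -70 mV holding, barium subtraction | measure = Barium-blocked steady-state current density, % of methyl pentanediol response | schedule = recording 24–72 h post-plating | buffer or medium = 20K bath, KCl pipette solution pH 7.4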

G protein-activated inward rectifier potassium channel 2 (Homo sapiens) + G protein-activated inward rectifier potassium channel 3 (Homo sapiens), sequence (P48051 whole entry, looked up): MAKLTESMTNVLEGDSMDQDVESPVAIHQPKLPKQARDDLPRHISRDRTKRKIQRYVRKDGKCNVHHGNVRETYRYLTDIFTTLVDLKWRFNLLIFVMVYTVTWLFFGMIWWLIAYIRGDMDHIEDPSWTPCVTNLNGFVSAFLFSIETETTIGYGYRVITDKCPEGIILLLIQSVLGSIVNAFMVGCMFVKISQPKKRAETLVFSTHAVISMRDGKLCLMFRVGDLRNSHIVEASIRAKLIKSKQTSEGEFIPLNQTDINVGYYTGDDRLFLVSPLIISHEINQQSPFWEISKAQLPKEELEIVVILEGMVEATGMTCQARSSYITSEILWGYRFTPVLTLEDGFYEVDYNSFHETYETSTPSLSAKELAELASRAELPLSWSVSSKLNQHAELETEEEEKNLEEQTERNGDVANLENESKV
G protein-activated inward rectifier potassium channel 2 (Homo sapiens) + G protein-activated inward rectifier potassium channel 3 (Homo sapiens), sequence (Q92806 whole entry, looked up): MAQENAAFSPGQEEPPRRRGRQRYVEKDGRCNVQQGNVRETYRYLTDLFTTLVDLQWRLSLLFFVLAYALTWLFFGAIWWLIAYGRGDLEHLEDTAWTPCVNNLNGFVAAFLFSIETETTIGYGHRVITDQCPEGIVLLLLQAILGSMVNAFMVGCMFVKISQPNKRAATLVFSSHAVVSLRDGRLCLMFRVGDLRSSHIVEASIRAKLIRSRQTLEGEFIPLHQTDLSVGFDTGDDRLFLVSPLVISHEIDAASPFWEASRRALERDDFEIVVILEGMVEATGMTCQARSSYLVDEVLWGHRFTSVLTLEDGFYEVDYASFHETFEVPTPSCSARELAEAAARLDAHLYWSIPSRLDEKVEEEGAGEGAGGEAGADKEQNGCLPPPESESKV

Cc1cc(NC(=O)Nc2ccc(F)c(F)c2)n(-c2ccccc2)n1
outcome: inactive

Reference: PubChem BioAssay AID623974 (Vanderbilt High Throughput Screening Facility, 2012)
